Assay results reported in ChEMBL document CHEMBL3352109, “Synthesis and antifungal activity of substituted salicylaldehyde hydrazones, hydrazides and sulfohydrazides” (Bioorg Med Chem, 2014).
≈ marks a conversion by molar mass, not a printed value. Calls of active or inactive are those of the source. The rule behind the calls is not given here.

What was measured:
[1] = test system: Nakaseomyces glabratus; test: Antifungal activity against Candida glabrata ATCC 48435 at 125 ug/ml by NCCLS method; type: functional, organism-based
[2] = test system: Candida albicans; test: Antifungal activity against Candida albicans ATCC 10231 at 125 ug/ml by NCCLS method; type: functional, organism-based
[3] = test system: Candida albicans; test: Antifungal activity against Candida albicans ATCC 10231 by NCCLS method; type: functional
How it was run: (§1)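 Broth dilution per NCCLS yeast reference method, in HEPES-buffered RPMI with 1% DMSO. MIC80 is the lowest concentration giving more than 80% growth inhibition versus positive (no-drug) controls. Read by visual scoring, not absorbance. Highest level tested 125 µg/mL.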

[4] = test system: Nakaseomyces glabratus; test: Antifungal activity against Candida glabrata ATCC 48435 by NCCLS method; type: functional; how it was run: as §1

| SMILES | MIC80 [3] | MIC80 [4] | Activity [1] | Activity [2] |
| --- | --- | --- | --- | --- |
| COc1ccc(S(=O)(=O)N/N=C/c2cc(C)ccc2O)cc1 |  |  | inactive | inactive |
| O=C(N/N=C/c1cc(Cl)ccc1O)c1ccc(O)cc1 | inactive | 62 µg/mL (≈ 213 µM) |  |  |
| O=[N+]([O-])c1ccc(S(=O)(=O)N/N=C/c2cc(Cl)ccc2O)cc1 |  |  | inactive | inactive |
| COc1ccc(O)c(/C=N/NS(=O)(=O)c2ccc(C)cc2)c1 |  |  | inactive | inactive |
| N/N=C/c1ccc(O)cc1O | 62 µg/mL (≈ 407 µM) | 31 µg/mL (≈ 204 µM) |  |  |
| O=C(N/N=C/c1cc([N+](=O)[O-])ccc1O)c1ccc([N+](=O)[O-])cc1 | inactive | 16 µg/mL (≈ 48.4 µM) |  |  |
| O=[N+]([O-])c1ccc(S(=O)(=O)N/N=C/c2cc([N+](=O)[O-])ccc2O)cc1 |  |  | inactive | inactive |
| Oc1c(Cl)cc(Cl)cc1/C=N/Nc1ccccc1 | 125 µg/mL (≈ 445 µM) | 125 µg/mL (≈ 445 µM) |  |  |
| Oc1ccccc1/C=N/N=C/c1ccccc1O | inactive | inactive |  |  |
| Cc1ccc(S(=O)(=O)N/N=C/c2cc([N+](=O)[O-])ccc2O)cc1 |  |  | inactive | inactive |
| O=[N+]([O-])c1ccc(N/N=C/c2ccc(O)cc2O)c([N+](=O)[O-])c1 | inactive | inactive |  |  |
| N/N=C/c1cc(Cl)ccc1O | 62 µg/mL (≈ 363 µM) | 31 µg/mL (≈ 182 µM) |  |  |
| O=C(N/N=C/c1cc([N+](=O)[O-])cc([N+](=O)[O-])c1O)c1ccccc1 | inactive | inactive |  |  |
| N/N=C/c1cc([N+](=O)[O-])ccc1O | inactive | 31 µg/mL (≈ 171 µM) |  |  |
| O=Cc1ccc(/C=N/Nc2ccc([N+](=O)[O-])cc2[N+](=O)[O-])cc1 | inactive | inactive |  |  |
| O=[N+]([O-])c1ccc(N/N=C/c2cc(Br)ccc2O)cc1 | inactive | inactive |  |  |
| O=C(N/N=C/c1ccc(/C=N/NC(=O)c2ccccc2)cc1)c1ccccc1 | inactive | inactive |  |  |
| CC(C)(C)c1cccc(/C=N/N)c1O | 125 µg/mL (≈ 650 µM) | 62 µg/mL (≈ 322 µM) |  |  |
| O=C(N/N=C/c1ccc(O)cc1O)c1ccc([N+](=O)[O-])cc1 | inactive | 0.5 µg/mL (≈ 1.66 µM) |  |  |
| COc1ccc(O)c(/C=N/NC(=O)c2ccc(O)cc2)c1 | inactive | 4 µg/mL (≈ 14 µM) |  |  |

| SMILES | MIC80 [3] | MIC80 [4] | Activity [1] | Activity [2] |
| --- | --- | --- | --- | --- |
| Oc1c(Br)cc(Br)cc1/C=N/Nc1ccccc1 | inactive | 62 µg/mL (≈ 168 µM) |  |  |
| CC(C)(C)c1cccc(/C=N/Nc2ccc([N+](=O)[O-])cc2)c1O | inactive | inactive |  |  |
| N/N=C/c1cc(Cl)cc(Cl)c1O | 16 µg/mL (≈ 78 µM) | 62 µg/mL (≈ 302 µM) |  |  |
| C(=N\Nc1ccccc1)/c1ccc(/C=N/Nc2ccccc2)cc1 | inactive | 125 µg/mL (≈ 398 µM) |  |  |
| O=[N+]([O-])c1ccc(N/N=C/c2ccc(O)cc2O)cc1 | inactive | 1 µg/mL (≈ 3.66 µM) |  |  |
| O=[N+]([O-])c1ccc(N/N=C/c2cc(Cl)ccc2O)cc1 | inactive | 62 µg/mL (≈ 213 µM) |  |  |
| Cc1ccc(O)c(/C=N/NC(=O)c2ccccc2O)c1 | 16 µg/mL (≈ 59.2 µM) | inactive |  |  |
| N/N=C/c1cc(Br)cc(Br)c1O | 16 µg/mL (≈ 54.4 µM) | 8 µg/mL (≈ 27.2 µM) |  |  |
| O=[N+]([O-])c1ccc(N/N=C/c2cccc(Br)c2O)cc1 | inactive | inactive |  |  |
| O=C(N/N=C/c1cc(Cl)ccc1O)c1ccccc1O | 8 µg/mL (≈ 27.5 µM) | inactive |  |  |
| O=C(N/N=C/c1ccc(/C=N/NC(=O)c2ccc([N+](=O)[O-])cc2)cc1)c1ccc([N+](=O)[O-])cc1 | inactive | inactive |  |  |
| Cc1ccc(O)c(/C=N/NC(=O)c2ccc(O)cc2)c1 | inactive | 1 µg/mL (≈ 3.7 µM) |  |  |
| O=[N+]([O-])c1ccc(N/N=C/c2cc(Br)cc(Br)c2O)cc1 | inactive | 62 µg/mL (≈ 149 µM) |  |  |
| Cc1ccc(O)c(/C=N/Nc2ccc([N+](=O)[O-])cc2)c1 | inactive | inactive |  |  |
| O=[N+]([O-])c1ccc(N/N=C/c2ccccc2O)c([N+](=O)[O-])c1 | inactive | inactive |  |  |
| CC(C)(C)c1cccc(/C=N/NC(=O)c2ccccc2)c1O | inactive | inactive |  |  |
| O=C(N/N=C/c1ccccc1O)c1ccc(O)cc1 | inactive | 4 µg/mL (≈ 15.6 µM) |  |  |
| CC(C)(C)c1cccc(/C=N/Nc2ccccc2)c1O | inactive | inactive |  |  |
| O=[N+]([O-])c1ccc(N/N=C/c2cc(Cl)cc(Cl)c2O)cc1 | inactive | 62 µg/mL (≈ 190 µM) |  |  |
| Cc1ccc(C)c(N/N=C/c2ccccc2O)c1 | inactive | inactive |  |  |

Continued, in another order:

| MIC80 [3] | MIC80 [4] | SMILES | Activity [1] | Activity [2] |
| --- | --- | --- | --- | --- |
| 31 µg/mL (≈ 90.8 µM) | 125 µg/mL (≈ 366 µM) | CC(C)(C)c1cccc(/C=N/NC(=O)c2ccc([N+](=O)[O-])cc2)c1O |  |  |
| 31 µg/mL (≈ 121 µM) | 1 µg/mL (≈ 3.9 µM) | O=C(N/N=C/c1ccc(O)cc1O)c1ccccc1 |  |  |
| 125 µg/mL (≈ 414 µM) | 62 µg/mL (≈ 205 µM) | O=[N+]([O-])c1ccc(N/N=C/c2cc([N+](=O)[O-])ccc2O)cc1 |  |  |
| 2 µg/mL (≈ 6.27 µM) | 2 µg/mL (≈ 6.27 µM) | O=C(N/N=C/c1cc(Br)ccc1O)c1ccccc1 |  |  |
| 1 µg/mL (≈ 2.26 µM) | 125 µg/mL (≈ 282 µM) | O=C(N/N=C/c1cc(Br)cc(Br)c1O)c1ccc([N+](=O)[O-])cc1 |  |  |
| 31 µg/mL (≈ 126 µM) | 31 µg/mL (≈ 126 µM) | Oc1ccc(Cl)cc1/C=N/Nc1ccccc1 |  |  |
| 16 µg/mL (≈ 62.4 µM) | 8 µg/mL (≈ 31.2 µM) | O=C(N/N=C/c1ccccc1O)c1ccccc1O |  |  |
| 62 µg/mL (≈ 274 µM) | 8 µg/mL (≈ 35.4 µM) | Cc1ccc(O)c(/C=N/Nc2ccccc2)c1 |  |  |
| 31 µg/mL (≈ 87.5 µM) | 125 µg/mL (≈ 353 µM) | O=C(N/N=C/c1cc(Cl)cc(Cl)c1O)c1ccc([N+](=O)[O-])cc1 |  |  |
| 8 µg/mL (≈ 25.9 µM) | 16 µg/mL (≈ 51.8 µM) | O=C(N/N=C/c1cc(Cl)cc(Cl)c1O)c1ccccc1 |  |  |
| 1 µg/mL (≈ 2.75 µM) | 2 µg/mL (≈ 5.49 µM) | O=C(N/N=C/c1cc(Br)ccc1O)c1ccc([N+](=O)[O-])cc1 |  |  |
| 125 µg/mL (≈ 396 µM) | 2 µg/mL (≈ 6.34 µM) | COc1ccc(O)c(/C=N/NC(=O)c2ccc([N+](=O)[O-])cc2)c1 |  |  |
| 31 µg/mL (≈ 121 µM) | 16 µg/mL (≈ 62.2 µM) | O=[N+]([O-])c1ccc(O)c(/C=N/Nc2ccccc2)c1 |  |  |
| 4 µg/mL (≈ 14.8 µM) | 0.5 µg/mL (≈ 1.85 µM) | COc1ccc(O)c(/C=N/NC(=O)c2ccccc2)c1 |  |  |
| 16 µg/mL (≈ 50 µM) | 62 µg/mL (≈ 194 µM) | O=C(N/N=C/c1cc(Cl)ccc1O)c1ccc([N+](=O)[O-])cc1 |  |  |
| 125 µg/mL (≈ 486 µM) | 4 µg/mL (≈ 15.5 µM) | O=[N+]([O-])c1ccc(N/N=C/c2ccccc2O)cc1 |  |  |

| MIC80 [3] | MIC80 [4] | SMILES | Activity [1] | Activity [2] |
| --- | --- | --- | --- | --- |
| 2 µg/mL (≈ 8.32 µM) | 1 µg/mL (≈ 4.16 µM) | O=C(N/N=C/c1ccccc1O)c1ccccc1 [SALICYLALDEHYDE BENZOYL HYDRAZONE] |  |  |
| 8 µg/mL (≈ 23.9 µM) | 62 µg/mL (≈ 185 µM) | O=C(N/N=C/c1cc(Br)ccc1O)c1ccccc1O |  |  |
| 8 µg/mL (≈ 27.5 µM) | 16 µg/mL (≈ 55 µM) | Oc1c(Br)cccc1/C=N/Nc1ccccc1 |  |  |
| 16 µg/mL (≈ 55.9 µM) | 16 µg/mL (≈ 55.9 µM) | COc1ccc(O)c(/C=N/NC(=O)c2ccccc2O)c1 |  |  |
| 4 µg/mL (≈ 12.5 µM) | 2 µg/mL (≈ 6.27 µM) | O=C(N/N=C/c1cccc(Br)c1O)c1ccccc1 |  |  |
| 31 µg/mL (≈ 128 µM) | 31 µg/mL (≈ 128 µM) | COc1ccc(O)c(/C=N/Nc2ccccc2)c1 |  |  |
| 16 µg/mL (≈ 56.1 µM) | 16 µg/mL (≈ 56.1 µM) | O=C(N/N=C/c1cc([N+](=O)[O-])ccc1O)c1ccccc1 |  |  |
| 31 µg/mL (≈ 85.1 µM) | 31 µg/mL (≈ 85.1 µM) | O=C(N/N=C/c1cccc(Br)c1O)c1ccc([N+](=O)[O-])cc1 |  |  |
| 16 µg/mL (≈ 75.4 µM) | 16 µg/mL (≈ 75.4 µM) | Oc1ccccc1/C=N/Nc1ccccc1 |  |  |
| 125 µg/mL (≈ 373 µM) | 62 µg/mL (≈ 185 µM) | O=C(N/N=C/c1cc(Br)ccc1O)c1ccc(O)cc1 |  |  |
| 8 µg/mL (≈ 20.1 µM) | 31 µg/mL (≈ 77.9 µM) | O=C(N/N=C/c1cc(Br)cc(Br)c1O)c1ccccc1 |  |  |
| 31 µg/mL (≈ 136 µM) | 2 µg/mL (≈ 8.76 µM) | Oc1ccc(/C=N/Nc2ccccc2)c(O)c1 |  |  |
| 31 µg/mL (≈ 106 µM) | 31 µg/mL (≈ 106 µM) | Oc1ccc(Br)cc1/C=N/Nc1ccccc1 |  |  |
| 4 µg/mL (≈ 13.5 µM) | 125 µg/mL (≈ 422 µM) | CC(C)(C)c1ccc(C(=O)N/N=C/c2ccccc2O)cc1 |  |  |
| 31 µg/mL (≈ 144 µM) | 62 µg/mL (≈ 288 µM) | N/N=C/c1cc(Br)ccc1O |  |  |
